Source: ChEMBL document CHEMBL4364345, “Synthesis and evaluation of 1,3,4-oxadiazole derivatives for development as broad-spectrum antibiotics” (Bioorg Med Chem, 2019)
In brackets after ≈: the same amount, converted by molar mass. Activity calls are given as the source filed them.

How the values were obtained:
Enterococcus faecium [1] = assay: Antimicrobial activity against Enterococcus faecium AUS0004 by broth microdilution method; assay type: functional
Procedure, shortened: (§1)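 MICs were set by broth microdilution following EUCAST guidelines, from three independent experiments reported as values or ranges. MICs were measured only where disk-diffusion inhibition diameters were 9 mm or more.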

Listeria monocytogenes [2] = assay: Synergistic antimicrobial activity against Listeria monocytogenes clinical isolate assessed as DIZ at 50 ug/disk incubated for 20 +/- 4 hrs in presence of fosfomycin by agar disk diffusion method (reference value: 6 millimeter); assay type: functional; details: read-out: DIZ
MDA-MB-231 = assay: Cytotoxicity against human MDA-MB-231 cells assessed as decrease in cell viability in MTT assay; assay type: cell-based
Procedure, shortened: (§2)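 Cell viability was measured by MTT on a robotic screening platform. Residual viability was expressed as a percentage of the mean viable cells in DMSO-treated controls. Under 25-30% viability was considered cytotoxic, and IC50 values were derived.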

MCF7 = assay: Cytotoxicity against human MCF7 cells assessed as decrease in cell viability in MTT assay; assay type: cell-based; procedure, shortened: as §2
Enterococcus faecalis [3] = assay: Synergistic antimicrobial activity against Enterococcus faecalis ATCC 29212 assessed as DIZ at 50 ug/disk incubated for 20 +/- 4 hrs in presence of rifampicin by agar disk diffusion method (reference value: 20 millimeter); assay type: functional; details: read-out: DIZ
NCI-H727 = assay: Cytotoxicity against human NCI-H727 cells assessed as decrease in cell viability in MTT assay; assay type: cell-based; procedure, shortened: as §2
Streptococcus pyogenes [4] = assay: Antimicrobial activity against Streptococcus pyogenes clinical isolate by broth microdilution method; assay type: functional; procedure, shortened: as §1
Enterococcus faecium [5] = assay: Synergistic antimicrobial activity against Enterococcus faecium AUS0004 assessed as DIZ at 50 ug/disk incubated for 20 +/- 4 hrs in presence of erythromycin by agar disk diffusion method (reference value: 6 millimeter); assay type: functional; details: read-out: DIZ
Enterococcus faecium [6] = assay: Antimicrobial activity against Enterococcus faecium HM1070 at 50 ug/disk incubated for 20 +/- 4 hrs by agar disk diffusion method; assay type: functional; details: read-out: DIZ
Procedure, shortened: (§3)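 Agar disk diffusion on Mueller-Hinton agar swab-seeded from a 0.5 McFarland inoculum (about 10^8 CFU/ml). Cellulose discs got 50 μg compound (10 μl of 5 g/L in DMSO); a 10 μL DMSO disc was the control. Incubated aerobically at 35 ± 2 °C for 20 ± 4 h, then growth-inhibition diameters measured.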

Listeria monocytogenes [7] = assay: Antimicrobial activity against Listeria monocytogenes clinical isolate at 50 ug/disk incubated for 20 +/- 4 hrs by agar disk diffusion method; assay type: functional; details: read-out: DIZ
Procedure, shortened: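 Disk diffusion on MH agar with 5% horse blood, seeded by swab from a 0.5 McFarland suspension. Discs held 50 μg compound from a 5 g/L DMSO solution, with a DMSO-only control disc. Aerobic incubation at 35 ± 2 °C for 20 ± 4 h; inhibition zone diameter read.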

Morganella morganii = assay: Antimicrobial activity against Morganella morganii EB8clinical isolate at 50 ug/disk incubated for 20 +/- 4 hrs by agar disk diffusion method; assay type: functional; details: EB8, read-out: DIZ; procedure, shortened: as §3
Bacteroides fragilis = assay: Antimicrobial activity against Bacteroides fragilis ATCC 25285 by broth microdilution method; assay type: functional; procedure, shortened: as §1
Huh-7 = assay: Cytotoxicity against human HuH7 cells assessed as decrease in cell viability in MTT assay; assay type: cell-based; procedure, shortened: as §2
[8] = test system: Staphylococcus epidermidis; assay: Antimicrobial activity against Staphylococcus epidermidis clinical isolate at 50 ug/disk incubated for 20 +/- 4 hrs by agar disk diffusion method; assay type: functional; details: read-out: DIZ; procedure, shortened: as §3
Enterococcus faecium [9] = assay: Synergistic antimicrobial activity against Enterococcus faecium AUS0004 assessed as DIZ at 50 ug/disk incubated for 20 +/- 4 hrs in presence of rifampicin by agar disk diffusion method (reference value: 10 millimeter); assay type: functional; details: read-out: DIZ
Kocuria rhizophila = assay: Antimicrobial activity against Kocuria rhizophila clinical isolate at 50 ug/disk incubated for 20 +/- 4 hrs by agar disk diffusion method; assay type: functional; details: read-out: DIZ; procedure, shortened: as §3
Enterobacter cloacae = assay: Antimicrobial activity against Enterobacter cloacae clinical isolate at 50 ug/disk incubated for 20 +/- 4 hrs by agar disk diffusion method; assay type: functional; details: read-out: DIZ; procedure, shortened: as §3
Enterococcus faecalis [10] = assay: Antimicrobial activity against Enterococcus faecalis ATCC 29212 at 50 ug/disk incubated for 20 +/- 4 hrs by agar disk diffusion method; assay type: functional; details: read-out: DIZ; procedure, shortened: as §3
Acinetobacter baumannii = assay: Antimicrobial activity against Acinetobacter baumannii clinical isolate at 50 ug/disk incubated for 20 +/- 4 hrs by agar disk diffusion method; assay type: functional; details: read-out: DIZ; procedure, shortened: as §3
Streptococcus pyogenes [11] = assay: Antimicrobial activity against Streptococcus pyogenes clinical isolate at 50 ug/disk incubated for 20 +/- 4 hrs by agar disk diffusion method; assay type: functional; details: read-out: DIZ
Procedure, shortened: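 Plates of MH + 5% horse blood were swabbed with a 0.5 McFarland inoculum and received discs with 50 μg compound (from 5 g/L in DMSO) plus a 10 μL DMSO control disc. Incubation at 35 ± 2 °C aerobically with 5% CO2 for 20 ± 4 h, then zone diameters measured.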

Escherichia coli [12] = assay: Antimicrobial activity against TolC deficient Escherichia coli BW25113 by broth microdilution method; assay type: functional
Procedure, shortened: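 MIC by broth microdilution per EUCAST guidelines, in E. coli BW25113 and its previously described deletion derivative.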

Escherichia coli [13] = assay: Antimicrobial activity against arfA-arfB TolC deficient Escherichia coli BW25113 by agar disk diffusion method; assay type: functional
Caco-2 = assay: Cytotoxicity against human Caco2 cells assessed as decrease in cell viability in MTT assay; assay type: cell-based; procedure, shortened: as §2
[14] = test system: Staphylococcus epidermidis; assay: Antimicrobial activity against Staphylococcus epidermidis clinical isolate by broth microdilution method; assay type: functional; procedure, shortened: as §1
Enterococcus faecalis [15] = assay: Antimicrobial activity against Enterococcus faecalis ATCC 29212 by broth microdilution method; assay type: functional; procedure, shortened: as §1
Bacillus subtilis = assay: Antimicrobial activity against Bacillus subtilis clinical isolate at 50 ug/disk incubated for 20 +/- 4 hrs by agar disk diffusion method; assay type: functional; details: read-out: DIZ; procedure, shortened: as §3
Clostridium perfringens = assay: Antimicrobial activity against Clostridium perfringens clinical isolate by broth microdilution method; assay type: functional
Procedure, shortened: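 MIC by broth microdilution following EUCAST guidelines; values or ranges from three independent experiments. MICs were determined only where the disk diffusion inhibition diameter was at least 9 mm.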

Escherichia coli [16] = assay: Antimicrobial activity against clpP-TolC deficient Escherichia coli BW25113 by agar disk diffusion method; assay type: functional
Staphylococcus aureus [17] = assay: Antimicrobial activity against Staphylococcus aureus clinical isolate at 50 ug/disk incubated for 20 +/- 4 hrs by agar disk diffusion method; assay type: functional; details: read-out: DIZ; procedure, shortened: as §3
Staphylococcus aureus [18] = assay: Antimicrobial activity against Staphylococcus aureus ATCC 29213 at 50 ug/disk incubated for 20 +/- 4 hrs by agar disk diffusion method; assay type: functional; details: read-out: DIZ; procedure, shortened: as §3

| SMILES | MIC (Enterococcus faecium [1]) [µg/mL] | IC50 (MDA-MB-231) [µM] | IC50 (MCF7) [µM] | MIC (Streptococcus pyogenes [4]) [µg/mL] | zone of inhibition at 50 µg/disc (Enterococcus faecium [6]) [mm] | zone of inhibition at 50 µg/disc (Listeria monocytogenes [7]) [mm] | zone of inhibition at 50 µg/disc (Morganella morganii) [mm] | MIC (Bacteroides fragilis) | IC50 (Huh-7) [µM] | zone of inhibition at 50 µg/disc [8] [mm] | zone of inhibition at 50 µg/disc (Kocuria rhizophila) [mm] | zone of inhibition at 50 µg/disc (Enterobacter cloacae) [mm] | zone of inhibition at 50 µg/disc (Enterococcus faecalis [10]) [mm] | zone of inhibition at 50 µg/disc (Acinetobacter baumannii) [mm] | zone of inhibition at 50 µg/disc (Streptococcus pyogenes [11]) [mm] | diameter of the inhibition zone (DIZ) (Escherichia coli [13]) [mm] | IC50 (Caco-2) [µM] | MIC [14] [µg/mL] | MIC (Enterococcus faecalis [15]) [µg/mL] | zone of inhibition at 50 µg/disc (Bacillus subtilis) [mm] | further results |
| --- | --- | --- | --- | --- | --- | --- | --- | --- | --- | --- | --- | --- | --- | --- | --- | --- | --- | --- | --- | --- | --- |
| O=C(Nc1nnc(-c2ccc(C(F)(F)F)cc2)o1)c1cccc(Cl)c1 | 0.0625 to 0.25 (≈ 0.17 to 0.68 µM) | 23 | 15 | 4 to 32 (≈ 10.9 to 87 µM) | 23 | 28 | 6 | 1 to 2 µg/mL (≈ 2.72 to 5.44 µM) | 20 | 27 | 30 | 6 | 20 | 6 | 9 | 22.6 | 11 | 0.0625 to 0.25 (≈ 0.17 to 0.68 µM) | 0.125 to 1 (≈ 0.34 to 2.72 µM) | 24 | zone of inhibition at 50 µg/disc (Listeria monocytogenes [2]): 30 mm; zone of inhibition at 50 µg/disc (Enterococcus faecalis [3]): 23 mm; IC50 (NCI-H727): 10 µM; zone of inhibition at 50 µg/disc (Enterococcus faecium [5]): 22 mm; zone of inhibition at 50 µg/disc (Enterococcus faecium [9]): 26 mm; MBC (Escherichia coli [12]): 16 µM (≈ 5.88 µg/mL); MIC (Escherichia coli [12]): 0.25 µM (≈ 0.0919 µg/mL); MIC (Clostridium perfringens): 2 to 4 µg/mL (≈ 5.44 to 10.9 µM); diameter of the inhibition zone (DIZ) (Escherichia coli [16]): 22.3 mm; zone of inhibition at 50 µg/disc (Staphylococcus aureus [17]): 28 mm; zone of inhibition at 50 µg/disc (Staphylococcus aureus [18]): 24 mm |
| O=C(Nc1ncc(-c2ccc(F)cc2)o1)c1ccc(Cl)cc1 | 1 to 4 (≈ 3.16 to 12.6 µM) | 5 | 4 | 32 to 64 (≈ 101 to 202 µM) | 13 | 17 | 6 | inactive | 3 | 18 | 18 | 6 | 11 | 6 | 6 | 14 | 3 | 0.25 (≈ 0.789 µM) | 2 to 16 (≈ 6.31 to 50.5 µM) | 15 | zone of inhibition at 50 µg/disc (Listeria monocytogenes [2]): 15 mm; zone of inhibition at 50 µg/disc (Enterococcus faecalis [3]): 20 mm; zone of inhibition at 50 µg/disc (Enterococcus faecium [5]): 12 mm; zone of inhibition at 50 µg/disc (Enterococcus faecium [9]): 15 mm; MIC (Clostridium perfringens): inactive; diameter of the inhibition zone (DIZ) (Escherichia coli [16]): 13.3 mm; zone of inhibition at 50 µg/disc (Staphylococcus aureus [17]): 20 mm; zone of inhibition at 50 µg/disc (Staphylococcus aureus [18]): 16 mm |
| O=C(Nc1nnc(-c2ccc(C(F)(F)F)cc2)o1)c1ccc(Cl)nc1 | 2 (≈ 5.42 µM) | > 25 | > 25 | 32 (≈ 86.8 µM) | 24 | 31 | 6 | 2 µg/mL (≈ 5.42 µM) | > 25 | 28 | 28 | 6 | 23 | 6 | 10 | 22.05 | > 25 | 1 to 2 (≈ 2.71 to 5.42 µM) | 2 to 4 (≈ 5.42 to 10.8 µM) | 24 | zone of inhibition at 50 µg/disc (Listeria monocytogenes [2]): 29 mm; zone of inhibition at 50 µg/disc (Enterococcus faecalis [3]): 23 mm; IC50 (NCI-H727): > 25 µM; zone of inhibition at 50 µg/disc (Enterococcus faecium [5]): 22 mm; zone of inhibition at 50 µg/disc (Enterococcus faecium [9]): 22 mm; MIC (Escherichia coli [12]): 1 µM (≈ 0.369 µg/mL); MIC (Clostridium perfringens): 4 µg/mL (≈ 10.8 µM); diameter of the inhibition zone (DIZ) (Escherichia coli [16]): 27 mm; zone of inhibition at 50 µg/disc (Staphylococcus aureus [17]): 30 mm; zone of inhibition at 50 µg/disc (Staphylococcus aureus [18]): 22 mm |
| O=C(Nc1nnc(-c2ccc(F)cc2)o1)c1ccc(Cl)cc1 | 16 (≈ 50.4 µM) | 25 | 22 | 32 to 64 (≈ 101 to 201 µM) | 8 | 13 | 6 | 2 to 4 µg/mL (≈ 6.3 to 12.6 µM) | 20 | 15 | 11 | 6 | 6 | 6 | 6 | 12.3 | 14 | 0.5 to 4 (≈ 1.57 to 12.6 µM) | 16 (≈ 50.4 µM) | 12 | IC50 (NCI-H727): 18 µM; MIC (Escherichia coli [12]): 2 µM (≈ 0.635 µg/mL); MIC (Clostridium perfringens): 4 µg/mL (≈ 12.6 µM); diameter of the inhibition zone (DIZ) (Escherichia coli [16]): 14.3 mm; zone of inhibition at 50 µg/disc (Staphylococcus aureus [17]): 17 mm; zone of inhibition at 50 µg/disc (Staphylococcus aureus [18]): 12 mm |
